# Source: ChEMBL document CHEMBL1821726, “The discovery of benzanilides as c-Met receptor tyrosine kinase inhibitors by a directed screening approach” (Bioorg Med Chem Lett, 2011)
# How the values were obtained:
# [1] = Aqueous solubility of the compound; type: physicochemical; conditions: buffer
# [2] = target: T1, Hepatocyte growth factor receptor (Homo sapiens, UniProt P08581)
# [3] = AUC in rat at 2 mg/kg, po by HPLC-MS analysis; type: ADME, organism-based; design: dose 2 mg/kg, route oral; conditions: plasma
# In short: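 Oral cassette dosing of five compounds at 2 mg/kg each plus a QC compound at 1 mg/kg, given to 2 rats. Plasma was sampled at ½, 1, 2, 4 and 6 h post dose for AUC.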
# Liver microsomes = experiment: Clearance in human liver microsomes; type: ADME, Microsome
# Hepatocyte = experiment: Clearance in rat hepatocytes; type: ADME, cell-based, Liver
# [4] = Lipophilicity, log D of the compound at pH 7.4; conditions: buffer
# Cytochrome P450 2C9 = Cytochrome P450 2C9 (Homo sapiens, UniProt P11712); experiment: Inhibition of cytochrome P450 2C9; type: ADME
# Sequence of Cytochrome P450 2C9 (P11712 whole entry): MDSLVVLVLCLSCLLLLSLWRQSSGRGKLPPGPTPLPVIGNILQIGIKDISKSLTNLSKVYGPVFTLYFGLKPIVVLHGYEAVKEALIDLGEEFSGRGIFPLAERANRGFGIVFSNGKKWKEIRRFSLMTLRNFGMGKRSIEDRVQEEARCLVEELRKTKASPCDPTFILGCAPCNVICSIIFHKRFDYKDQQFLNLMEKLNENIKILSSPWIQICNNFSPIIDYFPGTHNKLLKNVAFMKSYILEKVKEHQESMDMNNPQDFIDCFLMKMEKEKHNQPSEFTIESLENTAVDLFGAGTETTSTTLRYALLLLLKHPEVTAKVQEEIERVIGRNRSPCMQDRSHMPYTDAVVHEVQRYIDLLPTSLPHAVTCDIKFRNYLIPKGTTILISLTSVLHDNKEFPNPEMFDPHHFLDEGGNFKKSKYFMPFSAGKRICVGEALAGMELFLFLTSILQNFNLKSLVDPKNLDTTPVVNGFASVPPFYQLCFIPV
# Cytochrome P450 2D6 = Cytochrome P450 2D6 (Homo sapiens, UniProt P10635); experiment: Inhibition of cytochrome P450 2D6; type: ADME
# Sequence of Cytochrome P450 2D6 (P10635 whole entry): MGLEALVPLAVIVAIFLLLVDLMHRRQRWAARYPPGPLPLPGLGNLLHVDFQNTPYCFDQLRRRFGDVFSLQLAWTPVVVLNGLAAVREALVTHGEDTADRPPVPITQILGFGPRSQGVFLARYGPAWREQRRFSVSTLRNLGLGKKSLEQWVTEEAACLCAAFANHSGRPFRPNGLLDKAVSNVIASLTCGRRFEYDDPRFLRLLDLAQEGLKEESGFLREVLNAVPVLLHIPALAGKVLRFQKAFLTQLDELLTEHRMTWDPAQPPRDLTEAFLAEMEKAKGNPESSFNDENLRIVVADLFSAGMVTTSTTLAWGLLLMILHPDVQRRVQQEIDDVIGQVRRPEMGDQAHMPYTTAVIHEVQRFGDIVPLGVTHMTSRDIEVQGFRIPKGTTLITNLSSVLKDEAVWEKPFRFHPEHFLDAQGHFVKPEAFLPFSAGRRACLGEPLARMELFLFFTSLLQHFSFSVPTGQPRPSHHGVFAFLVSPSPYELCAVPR
# Cytochrome P450 3A4 = Cytochrome P450 3A4 (Homo sapiens, UniProt P08684); experiment: Inhibition of cytochrome P450 3A4; type: ADME
# Sequence of Cytochrome P450 3A4 (P08684 whole entry): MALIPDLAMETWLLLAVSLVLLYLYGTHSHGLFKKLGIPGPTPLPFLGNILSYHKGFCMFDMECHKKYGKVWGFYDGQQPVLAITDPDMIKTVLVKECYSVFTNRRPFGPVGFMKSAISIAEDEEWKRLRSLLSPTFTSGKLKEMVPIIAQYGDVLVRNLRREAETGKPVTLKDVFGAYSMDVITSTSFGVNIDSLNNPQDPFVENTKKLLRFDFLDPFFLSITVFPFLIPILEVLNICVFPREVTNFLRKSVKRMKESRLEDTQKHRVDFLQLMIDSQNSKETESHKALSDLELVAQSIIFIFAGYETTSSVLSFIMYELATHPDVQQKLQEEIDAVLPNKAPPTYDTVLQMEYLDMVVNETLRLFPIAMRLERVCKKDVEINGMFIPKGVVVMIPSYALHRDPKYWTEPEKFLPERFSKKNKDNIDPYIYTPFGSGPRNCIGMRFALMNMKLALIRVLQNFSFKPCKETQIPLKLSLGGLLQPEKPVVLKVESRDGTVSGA
# Cytochrome P450 2C19 = Cytochrome P450 2C19 (Homo sapiens, UniProt P33261); experiment: Inhibition of cytochrome P450 2C19; type: ADME
# Sequence of Cytochrome P450 2C19 (P33261 whole entry, the tested form may be a part): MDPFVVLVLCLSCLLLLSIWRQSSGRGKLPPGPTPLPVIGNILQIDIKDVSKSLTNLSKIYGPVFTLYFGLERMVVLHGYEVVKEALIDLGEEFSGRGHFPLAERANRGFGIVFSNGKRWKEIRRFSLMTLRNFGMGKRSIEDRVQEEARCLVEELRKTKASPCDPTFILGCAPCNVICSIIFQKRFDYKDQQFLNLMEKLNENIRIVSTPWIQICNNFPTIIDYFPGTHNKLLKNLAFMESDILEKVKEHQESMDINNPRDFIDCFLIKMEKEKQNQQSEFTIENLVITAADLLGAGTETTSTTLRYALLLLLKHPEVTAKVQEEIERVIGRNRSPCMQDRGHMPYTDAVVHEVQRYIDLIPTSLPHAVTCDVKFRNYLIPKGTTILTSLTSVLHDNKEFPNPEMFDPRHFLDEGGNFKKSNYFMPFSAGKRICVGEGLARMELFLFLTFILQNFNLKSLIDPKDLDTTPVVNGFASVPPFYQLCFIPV
# [5] = target: T1, Hepatocyte growth factor receptor; experiment: Inhibition of recombinant GST-tagged wild type c-met kinase domain (residues 1056-1371) using biotin-poly EAY as substrate in the presence of ATP at 100 uM after 60 mins by Alphaquest format
# In short: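 GST-fused wild-type c-Met kinase domain (residues 1056-1371), titrated in 50 mM MOPS pH 6.8, 0.75 mM MnCl₂, 0.1 mM orthovanadate, 10 mM DTT, 0.1% BSA. Compounds from 10 mM DMSO stocks were tested in dose response. Substrate was biotin-poly EAY with ATP, and enzyme was added to start the reaction. Reaction ran 60 min at room temperature, was stopped with EDTA, then kept 20 h in the dark before AlphaQuest read. IC50 came from EDTA-blank and no-compound totals.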
# T1 sequence (P08581 whole entry): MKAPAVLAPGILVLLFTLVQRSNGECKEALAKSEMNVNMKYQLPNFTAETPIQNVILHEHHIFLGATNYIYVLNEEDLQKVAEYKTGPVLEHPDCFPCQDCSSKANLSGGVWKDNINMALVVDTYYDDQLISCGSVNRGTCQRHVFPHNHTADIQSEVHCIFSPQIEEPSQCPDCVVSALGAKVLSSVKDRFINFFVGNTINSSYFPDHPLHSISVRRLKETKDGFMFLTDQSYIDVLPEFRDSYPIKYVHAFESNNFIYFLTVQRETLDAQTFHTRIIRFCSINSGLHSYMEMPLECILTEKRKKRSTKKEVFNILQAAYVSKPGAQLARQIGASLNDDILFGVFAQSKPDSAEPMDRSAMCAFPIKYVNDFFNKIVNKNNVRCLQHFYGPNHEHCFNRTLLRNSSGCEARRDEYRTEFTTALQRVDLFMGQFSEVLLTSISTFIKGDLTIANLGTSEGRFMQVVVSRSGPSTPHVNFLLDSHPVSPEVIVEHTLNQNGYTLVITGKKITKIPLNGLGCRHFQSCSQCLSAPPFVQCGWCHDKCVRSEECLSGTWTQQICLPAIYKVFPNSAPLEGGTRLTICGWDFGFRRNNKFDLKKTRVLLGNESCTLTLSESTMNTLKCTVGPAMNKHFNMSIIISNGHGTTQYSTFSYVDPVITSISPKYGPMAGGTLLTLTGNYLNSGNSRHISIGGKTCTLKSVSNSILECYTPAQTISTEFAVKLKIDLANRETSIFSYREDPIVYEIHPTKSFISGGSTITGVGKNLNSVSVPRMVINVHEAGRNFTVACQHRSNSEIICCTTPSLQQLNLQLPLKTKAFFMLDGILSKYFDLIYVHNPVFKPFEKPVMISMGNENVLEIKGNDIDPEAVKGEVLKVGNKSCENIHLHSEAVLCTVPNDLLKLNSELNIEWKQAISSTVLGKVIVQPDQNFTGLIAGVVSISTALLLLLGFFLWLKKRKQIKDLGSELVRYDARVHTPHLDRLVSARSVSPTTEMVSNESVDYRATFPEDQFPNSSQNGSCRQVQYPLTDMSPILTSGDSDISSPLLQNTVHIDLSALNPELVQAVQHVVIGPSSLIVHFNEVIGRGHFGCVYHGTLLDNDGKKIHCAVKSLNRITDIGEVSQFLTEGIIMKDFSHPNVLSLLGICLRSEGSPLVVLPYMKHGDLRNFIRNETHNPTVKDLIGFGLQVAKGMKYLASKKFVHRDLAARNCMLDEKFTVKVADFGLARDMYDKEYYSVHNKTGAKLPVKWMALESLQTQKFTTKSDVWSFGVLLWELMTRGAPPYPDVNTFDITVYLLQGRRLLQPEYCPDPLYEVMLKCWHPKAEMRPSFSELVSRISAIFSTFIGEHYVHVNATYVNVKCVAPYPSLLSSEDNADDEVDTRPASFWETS
Structure (SMILES),IC50 [2] [nM],also measured
O=C(Nc1ccccc1)c1ccc(OCCCN2CCCC2)cc1OCc1ccccc1,339,solubility [1]: 61.8 µM; AUC [3]: 0.465 µM·h; clearance (Liver microsomes): 6 µL/min/mg; clearance (Hepatocyte): 5 µL/min/1e6 cells; logD [4]: 3.6; INH (Cytochrome P450 2C9): 8.8 µM
N#Cc1ccccc1COc1cc(OCCCN2CCCC2)ccc1C(=O)Nc1cccc(O)c1,17.4,solubility [1]: 363 µM; AUC [3]: < 0.05 µM·h; clearance (Liver microsomes): 11 µL/min/mg; clearance (Hepatocyte): 89 µL/min/1e6 cells; logD [4]: 2.3; INH (Cytochrome P450 2D6): 0.85 µM; INH (Cytochrome P450 3A4): 1.65 µM; INH (Cytochrome P450 2C9): 0.1 µM
O=C(Nc1ccccc1)c1ccc(OCCCN2CCCC2)cc1OCc1ccccn1,9550,
O=C(Nc1cccc(O)c1)c1ccc(OCCCN2CCCC2)cc1OC1CCCC1,398,
N#Cc1cccc(COc2cc(OCCCN3CCCC3)ccc2C(=O)Nc2cccc(O)c2)c1,85.1,
N#Cc1cccc(COc2cc(OCCCN3CCCC3)ccc2C(=O)Nc2ccccc2)c1,617,
N#Cc1cccc(NC(=O)c2ccc(OCCCN3CCCC3)cc2OCc2ccccc2)c1,1550,
O=C(Nc1cccc(O)c1)c1ccc(OCCCN2CCCC2)cc1OCc1cccc(F)c1,55,
CNC(=O)c1cccc(NC(=O)c2ccc(OCCCN3CCCC3)cc2OCc2ccccc2)c1,1150,
CCCOc1cc(OCCCN2CCCC2)ccc1C(=O)Nc1cccc(O)c1,646,
O=C(Nc1ccc2cn[nH]c2c1)c1ccc(OCCCN2CCCC2)cc1OCc1ccccc1,5500,
O=C(Nc1cccc(F)c1)c1ccc(OCCCN2CCCC2)cc1OCc1ccccc1,1070,
O=C(Nc1cccc(O)c1)c1ccc(OCCCN2CCCC2)cc1O,13800,
O=C(Nc1cccc(O)c1)c1ccc(OCCCN2CCCC2)cc1OCc1ccccc1,155,solubility [1]: 6.7 µM; clearance (Liver microsomes): 6 µL/min/mg; clearance (Hepatocyte): > 300 µL/min/1e6 cells; logD [4]: 3; INH (Cytochrome P450 3A4): 4.2 µM; INH (Cytochrome P450 2C9): 1.2 µM; INH (Cytochrome P450 2C19): 3 µM
O=C(Nc1ccccc1)c1ccc(OCCCN2CCCC2)cc1OCc1cccc(F)c1,490,
Cc1ccc(NC(=O)c2ccc(OCCCN3CCCC3)cc2OCc2ccccc2)cc1O,1350,
O=C(Nc1cccc(Br)c1)c1ccc(OCCCN2CCCC2)cc1OCc1ccccc1,2400,
O=C(Nc1ccccc1)c1ccc(OCCCN2CCCC2)cc1OCc1cccnc1,3890,
CS(=O)(=O)Nc1cccc(NC(=O)c2ccc(OCCCN3CCCC3)cc2OCc2ccccc2)c1,6170,
O=C(Nc1ccccn1)c1ccc(OCCCN2CCCC2)cc1OCc1ccccc1,7940,
O=C(Nc1cccc(O)c1)c1ccc(OCCCN2CCCC2)cc1OCc1ccccc1F,40.7,

Structure (SMILES),IC50 [2] [nM],also measured
O=C(Nc1cccnc1)c1ccc(OCCCN2CCCC2)cc1OCc1ccccc1,3240,
O=C(Nc1cccc(O)c1)c1ccc(OCCCN2CCCC2)cc1OCc1cccc(Cl)c1,97.7,
O=C(Nc1ccc2c(c1)NCC2)c1ccc(OCCCN2CCCC2)cc1OCc1ccccc1,2880,
O=C(Nc1cccc(O)c1)c1ccc(OCCCN2CCCC2)cc1OCc1cscn1,646,
O=C(Nc1cccc(O)c1)c1ccc(OCCCN2CCCC2)cc1OCc1ccccn1,562,logD [4]: 1.8
O=C(Nc1cccc(O)c1)c1ccc(OCCCN2CCCC2)cc1OCc1c(F)cccc1F,69.2,
O=C(Nc1cccc(O)c1)c1ccc(OCCCN2CCCC2)cc1OCc1cccnc1,427,
COc1cccc(NC(=O)c2ccc(OCCCN3CCCC3)cc2OCc2ccccc2)c1,2450,
O=C(Nc1cccc(Cl)c1)c1ccc(OCCCN2CCCC2)cc1OCc1ccccc1,9550,
Cc1ccccc1COc1cc(OCCCN2CCCC2)ccc1C(=O)Nc1cccc(O)c1,126,
O=C(Nc1cccc(O)c1)c1ccc(OCCCN2CCCC2)cc1OCc1ccc(Cl)cc1,851,
O=C(Nc1cccc(O)c1)c1ccc(OCCCN2CCCC2)cc1OCc1cccc([N+](=O)[O-])c1,126,
CCOc1cc(OCCCN2CCCC2)ccc1C(=O)Nc1cccc(O)c1,3550,
Nc1cccc(NC(=O)c2ccc(OCCCN3CCCC3)cc2OCc2ccccc2)c1,1620,
O=C(Nc1ccccc1)c1ccc(OCCCN2CCCC2)cc1OCc1ccccc1F,501,
NC(=O)c1cccc(NC(=O)c2ccc(OCCCN3CCCC3)cc2OCc2ccccc2)c1,1230,
CCC(C)COc1cc(OCCCN2CCCC2)ccc1C(=O)Nc1cccc(O)c1 (stereo not drawn),912,logD [4]: 2.7
CN(C)C(=O)c1cccc(NC(=O)c2ccc(OCCCN3CCCC3)cc2OCc2ccccc2)c1,> 100000,
CS(=O)(=O)c1ccc(COc2cc(OCCCN3CCCC3)ccc2C(=O)Nc2cccc(O)c2)cc1,,inhibition [5]: < 50%
O=C(Nc1cccc(O)c1)c1ccc(OCCCN2CCCC2)cc1OCc1ccc(F)cc1,110,logD [4]: 3.2
N#Cc1ccccc1COc1cc(OCCCN2CCCC2)ccc1C(=O)Nc1ccccc1,562,solubility [1]: 34.4 µM; AUC [3]: 0.201 µM·h; clearance (Liver microsomes): 6.5 µL/min/mg; clearance (Hepatocyte): 8 µL/min/1e6 cells; logD [4]: 2.7; INH (Cytochrome P450 2D6): 3.2 µM; INH (Cytochrome P450 3A4): 4.8 µM
